From PubChem BioAssay AID493157 (Broad Institute, 2011)
Active and inactive are the calls of the source.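 Rule for the calls: active = growth-lowering compounds whose AC50 is at most ten times the top tested dose; inconclusive = flat curve with moderate signal loss, or a poor fit; inactive = the rest.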

Key:
[1] = single-agent antifungal toxicity on Candida – CaCi-2 strain, Alamar Blue, dry powder, set 8, counter-screen for antifungal drug resistance project, dose response (AID 493157); settings: C. albicans CaCi-2 growth without fluconazole, Alamar Blue, 48 h
Method in brief: (§1)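 Test system: fluconazole-resistant Candida albicans clinical isolate CaCi-2, no fluconazole present; Quantity: inoculum OD600 0.00015; Medium: RPMI-based synthetic defined medium with MOPS, glucose and uridine; Timing: 48 h static compound exposure, 37 °C, 2 h Alamar Blue; Signal: Alamar Blue fluorescence, 544/590 nm; Evaluation: yeast growth via fluorescence; Benchmarks: geldanamycin positive control.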

[2] = system: C. albicans CaCi-2 (fluconazole-resistant clinical isolate) growth without fluconazole, Alamar Blue, 48 h; assay: as above
Method in brief: as §1

## O=C(Cn1c2ccc(F)cc2c2nc3n(c(=O)c21)CCS3)N1CCCCC1
[1]; at 26 µM
  max activity: 27.4% (inactive)

## CCN(CC)C(=O)Cn1c2ccc(F)cc2c2nc3n(c(=O)c21)CCS3
[1]; at 0.38 µM
  max activity: -28.9% (inactive)

## O=C(Cn1c2ccccc2c2nc3n(c(=O)c21)CCS3)N1CCCCC1
[1]; at 0.1 µM
  max activity: -24.6% (inactive)

## O=C(Cn1nc(-c2ccccc2)c2ccccc21)OC1CCC1
[2]
  AC50: > 26 µM (inactive)

## O=C(Cn1c2ccccc2c2ccncc21)N1CCCCC1
[1]; at 6 µM
  max activity: -15.9% (inactive)

## FC(F)(F)c1ccc(-c2n[nH]c3ccccc23)cc1
[1]; at 0.195 µM
  max activity: -25.6% (inactive)

## COC(=O)Cn1nc(-c2ccccc2)c2ccccc21
[1]; at 12 µM
  max activity: 35.4% (inactive)

## O=C(Cn1c2ccc(F)cc2c2nc3n(c(=O)c21)CCS3)N1CCCC1
[1]; at 0.1 µM
  max activity: -25.8% (inactive)

## COC(=O)Cn1nc(I)c2ccccc21
[1]; at 1.6 µM
  max activity: -30.3% (inactive)

## CCN(CC)C(=O)Cn1c2ccccc2c2nc3n(c(=O)c21)CCS3
[1]; at 0.38 µM
  max activity: -31.2% (inactive)

## COC(=O)C(C)(C)n1nc(-c2ccccc2)c2ccccc21
[1]; at 0.1 µM
  max activity: -31.3% (inactive)

## COC(=O)Cn1nc(-c2ccccc2C)c2ccccc21
[1]; at 26 µM
  max activity: 1.36% (inactive)

## COC(=O)Cn1nc(-c2ccccc2)c2ccc(C(F)(F)F)cc21
[1]; at 0.1 µM
  max activity: -34% (inactive)

## COc1ccc(-c2n[nH]c3ccccc23)cc1
[1]; at 6 µM
  max activity: -32.5% (inactive)

## O=C1OCCC1n1nc(-c2ccccc2)c2ccccc21 (centres undefined)
[1]; at 0.195 µM
  max activity: -31.5% (inactive)

## COC(=O)CCCn1nc(-c2ccccc2)c2ccccc21
[1]; at 1.6 µM
  max activity: -17.6% (inactive)

## O=C(Cn1c2ccc(F)cc2c2nc3n(c(=O)c21)CCS3)N1CCCCCC1
[1]; at 26 µM
  max activity: 13.5% (inactive)

## COC(=O)Cn1nc(-c2cccc(F)c2)c2ccccc21
[1]; at 0.8 µM
  max activity: -22.1% (inactive)

## CCC(=O)Cn1nc(-c2ccccc2)c2ccccc21
[1]; at 0.8 µM
  max activity: -10.2% (inactive)

## O=C(O)Cn1nc(-c2ccccc2)c2ccccc21
[1]; at 6 µM
  max activity: 18.6% (inactive)

## COC(=O)Cn1nc(-c2ccc(F)cc2)c2ccccc21
[1]; at 3 µM
  max activity: -27% (inactive)

## COC(=O)Cn1nc(-c2ccc(C#N)cc2)c2ccccc21
[1]; at 26 µM
  max activity: -38.6% (inactive)

## COC(=O)Cn1nc(-c2ccccc2)c2cccc(C(F)(F)F)c21
[1]; at 0.1 µM
  max activity: -21.2% (inactive)

## O=C(Cn1c2ccccc2c2nc3n(c(=O)c21)CCS3)N1CCCC1
[1]; at 12 µM
  max activity: 17.2% (inactive)

## CCCCn1nc(-c2ccccc2)c2ccccc21
[1]; at 26 µM
  max activity: 28% (inactive)

## O=C(Cn1c2ccccc2c2nc3n(c(=O)c21)CCS3)N1CCOCC1
[1]; at 0.8 µM
  max activity: -18.5% (inactive)

## COC(=O)Cn1c(-c2ccccc2)nc2ccccc21
[1]; at 6 µM
  max activity: 19.2% (inactive)

## COC(=O)Cn1ncc2ccccc21
[1]; at 26 µM
  max activity: -25.4% (inactive)

## CC1CCN(C(=O)Cn2c3ccccc3c3nc4n(c(=O)c32)CCS4)CC1
[1]; at 12 µM
  max activity: -29.8% (inactive)
